Test results published in ChEMBL document CHEMBL2040727, “Substituted thiazoles VI. Synthesis and antitumor activity of new 2-acetamido- and 2 or 3-propanamido-thiazole analogs” (2012).

Tested on: not listed separately
Assay: Growth inhibition of human NCI-ADR-RES cells at 10 uM after 48 hrs by coulter counter analysis
Format: functional
Settings: read-out: GI
In short: (§1)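 Single-dose NCI 60-line panel screen of test compounds. Cells grown in RPMI 1640 with 10% FBS. Compounds dissolved in DMSO, then diluted in phosphate buffer saline (final DMSO below 1%). Wells run in duplicate at 6 × 10⁴ cells/ml. Controls held PBS and DMSO at matching dilutions. Incubation 48 h at 37 °C under humidified 5% CO2. Cells diluted tenfold in saline and counted by Coulter counter. Percent growth inhibition taken from mean-graph of treated-cell growth.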
In the case of `CC(C(=O)Nc1nccs1)N1CCN(c2ccccc2)CC1` (stereo unspecified), the inhibition of growth at 10 µM is reported as under 10%.

Tested on: HCC 2998
Assay: Growth inhibition of human HCC2998 cells at 10 uM after 48 hrs by coulter counter analysis
Format: functional
Settings: HCC 2998, 48 h, read-out: GI
In short: as §1
`CC(C(=O)Nc1nccs1)N1CCN(c2ccccc2)CC1` (stereo unspecified) gave an inhibition of growth at 10 µM of under 10%.

Tested on: MDA-MB-435
Assay: Growth inhibition of human MDA-MB-435 cells at 10 uM after 48 hrs by coulter counter analysis
Format: functional
Settings: MDA-MB-435, 48 h, read-out: GI
In short: as §1
`CC(C(=O)Nc1nccs1)N1CCN(c2ccccc2)CC1` (stereo unspecified) showed an inhibition of growth at 10 µM of under 10%.

Tested on: KM12
Assay: Growth inhibition of human KM12 cells at 10 uM after 48 hrs by coulter counter analysis
Format: functional
Settings: KM12, 48 h, read-out: GI
In short: as §1
`CC(C(=O)Nc1nccs1)N1CCN(c2ccccc2)CC1` (stereo unspecified) showed an inhibition of growth at 10 µM of under 10%.

Tested on: SN12C
Assay: Growth inhibition of human SN12C cells at 10 uM after 48 hrs by coulter counter analysis
Format: functional
Settings: read-out: GI
In short: as §1
For `CC(C(=O)Nc1nccs1)N1CCN(c2ccccc2)CC1` (stereo unspecified), the inhibition of growth at 10 µM was under 10%.

Tested on: HCT-15
Assay: Growth inhibition of human HCT15 cells at 10 uM after 48 hrs by coulter counter analysis
Format: functional
Settings: HCT-15, 48 h, read-out: GI
In short: as §1
With `CC(C(=O)Nc1nccs1)N1CCN(c2ccccc2)CC1` (stereo unspecified) the inhibition of growth at 10 µM was under 10%.

Tested on: M14
Assay: Growth inhibition of human M14 cells at 10 uM after 48 hrs by coulter counter analysis
Format: functional
Settings: M14, 48 h, read-out: GI
In short: as §1
`CC(C(=O)Nc1nccs1)N1CCN(c2ccccc2)CC1` (stereo unspecified) showed an inhibition of growth at 10 µM of under 10%.

Tested on: Malme-3M
Assay: Growth inhibition of human MALME-3M cells at 10 uM after 48 hrs by coulter counter analysis
Format: functional
Settings: read-out: GI
In short: as §1
`CC(C(=O)Nc1nccs1)N1CCN(c2ccccc2)CC1` (stereo unspecified) gave an inhibition of growth at 10 µM of under 10%.

Tested on: OVCAR-8
Assay: Growth inhibition of human OVCAR8 cells at 10 uM after 48 hrs by coulter counter analysis
Format: functional
Settings: OVCAR-8, 48 h, read-out: GI
In short: as §1
Compound `CC(C(=O)Nc1nccs1)N1CCN(c2ccccc2)CC1` (stereo unspecified) has an inhibition of growth at 10 µM of under 10%.

Tested on: NCI-H226
Assay: Growth inhibition of human NCI-H226 cells at 10 uM after 48 hrs by coulter counter analysis
Format: functional
Settings: NCI-H226, 48 h, read-out: GI
In short: as §1
Work on `CC(C(=O)Nc1nccs1)N1CCN(c2ccccc2)CC1` (stereo unspecified) yielded an inhibition of growth at 10 µM of under 10%.

Tested on: HOP-92
Assay: Growth inhibition of human HOP92 cells at 10 uM after 48 hrs by coulter counter analysis
Format: functional
Settings: HOP-92, 48 h, read-out: GI
In short: as §1
Work on `CC(C(=O)Nc1nccs1)N1CCN(c2ccccc2)CC1` (stereo unspecified) yielded an inhibition of growth at 10 µM of under 10%.

Tested on: MCF7
Assay: Growth inhibition of human MCF7 cells at 10 uM after 48 hrs by coulter counter analysis
Format: functional
Settings: MCF7, 48 h, read-out: GI
In short: as §1
In the case of `CC(C(=O)Nc1nccs1)N1CCN(c2ccccc2)CC1` (stereo unspecified), the inhibition of growth at 10 µM is reported as under 10%.

Tested on: RPMI-8226
Assay: Growth inhibition of human RPMI8226 cells at 10 uM after 48 hrs by coulter counter analysis
Format: functional
Settings: RPMI-8226, 48 h, read-out: GI
In short: as §1
`CC(C(=O)Nc1nccs1)N1CCN(c2ccccc2)CC1` (stereo unspecified) showed an inhibition of growth at 10 µM of under 10%.

Tested on: SF-268
Assay: Growth inhibition of human SF268 cells at 10 uM after 48 hrs by coulter counter analysis
Format: functional
Settings: SF-268, 48 h, read-out: GI
In short: as §1
Work on `CC(C(=O)Nc1nccs1)N1CCN(c2ccccc2)CC1` (stereo unspecified) yielded an inhibition of growth at 10 µM of under 10%.

Tested on: UO-31
Assay: Growth inhibition of human UO31 cells at 10 uM after 48 hrs by coulter counter analysis
Format: functional
Settings: UO-31, 48 h, read-out: GI
In short: (§2)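 Single-dose screen in the NCI 60 cell line panel. Cells grown in RPMI 1640 with 10% FBS. Compounds dissolved in DMSO and diluted in phosphate buffered saline, final DMSO under 1%. Duplicate wells seeded from culture at 6 × 10⁴ cells/ml. Incubated 48 h at 37 °C, humidified, 5% CO2. Cells diluted tenfold in saline and Coulter-counted. Percent growth inhibition computed against PBS/DMSO controls.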
In the case of `CC(C(=O)Nc1nccs1)N1CCN(c2ccccc2)CC1` (stereo unspecified), the inhibition of growth at 10 µM is reported as under 10%.

Tested on: UACC-62
Assay: Growth inhibition of human UACC62 cells at 10 uM after 48 hrs by coulter counter analysis
Format: functional
Settings: UACC-62, 48 h, read-out: GI
In short: as §2
`CC(C(=O)Nc1nccs1)N1CCN(c2ccccc2)CC1` (stereo unspecified) gave an inhibition of growth at 10 µM of under 10%.

Tested on: NCI-H522
Assay: Growth inhibition of human NCI-H522 cells at 10 uM after 48 hrs by coulter counter analysis
Format: functional
Settings: NCI-H522, 48 h, read-out: GI
In short: as §1
`CC(C(=O)Nc1nccs1)N1CCN(c2ccccc2)CC1` (stereo unspecified) gave an inhibition of growth at 10 µM of under 10%.

Tested on: IGROV-1
Assay: Growth inhibition of human IGROV1 cells at 10 uM after 48 hrs by coulter counter analysis
Format: functional
Settings: IGROV-1, 48 h, read-out: GI
In short: as §1
With `CC(C(=O)Nc1nccs1)N1CCN(c2ccccc2)CC1` (stereo unspecified) the inhibition of growth at 10 µM was under 10%.

Tested on: SW-620
Assay: Growth inhibition of human SW620 cells at 10 uM after 48 hrs by coulter counter analysis
Format: functional
Settings: SW-620, 48 h, read-out: GI
In short: as §2
Work on `CC(C(=O)Nc1nccs1)N1CCN(c2ccccc2)CC1` (stereo unspecified) yielded an inhibition of growth at 10 µM of under 10%.

Tested on: SK-MEL-5
Assay: Growth inhibition of human SK-MEL-5 cells at 10 uM after 48 hrs by coulter counter analysis
Format: functional
Settings: SK-MEL-5, 48 h, read-out: GI
In short: as §1
With `CC(C(=O)Nc1nccs1)N1CCN(c2ccccc2)CC1` (stereo unspecified) the inhibition of growth at 10 µM was under 10%.

Tested on: SR
Assay: Growth inhibition of human SR cells at 10 uM after 48 hrs by coulter counter analysis
Format: functional
Settings: read-out: GI
In short: as §2
`CC(C(=O)Nc1nccs1)N1CCN(c2ccccc2)CC1` (stereo unspecified) gave an inhibition of growth at 10 µM of under 10%.

Tested on: LOX IMVI
Assay: Growth inhibition of human LOXIMVI cells at 10 uM after 48 hrs by coulter counter analysis
Format: functional
Settings: read-out: GI
In short: as §1
In the case of `CC(C(=O)Nc1nccs1)N1CCN(c2ccccc2)CC1` (stereo unspecified), the inhibition of growth at 10 µM is reported as under 10%.

Tested on: COLO 205
Assay: Growth inhibition of human COLO205 cells at 10 uM after 48 hrs by coulter counter analysis
Format: functional
Settings: COLO 205, 48 h, read-out: GI
In short: as §1
For `CC(C(=O)Nc1nccs1)N1CCN(c2ccccc2)CC1` (stereo unspecified), the inhibition of growth at 10 µM was under 10%.

Tested on: ACHN
Assay: Growth inhibition of human ACHN cells at 10 uM after 48 hrs by coulter counter analysis
Format: functional
Settings: read-out: GI
In short: as §1
`CC(C(=O)Nc1nccs1)N1CCN(c2ccccc2)CC1` (stereo unspecified) showed an inhibition of growth at 10 µM of under 10%.

Tested on: NCI-H322M
Assay: Growth inhibition of human NCI-H322M cells at 10 uM after 48 hrs by coulter counter analysis
Format: functional
Settings: read-out: GI
In short: as §1
Compound `CC(C(=O)Nc1nccs1)N1CCN(c2ccccc2)CC1` (stereo unspecified) has an inhibition of growth at 10 µM of under 10%.

Tested on: not listed separately
Assay: Growth inhibition of human Hs 578T cells at 10 uM after 48 hrs by coulter counter analysis
Format: functional
Settings: read-out: GI
In short: as §1
`CC(C(=O)Nc1nccs1)N1CCN(c2ccccc2)CC1` (stereo unspecified) gave an inhibition of growth at 10 µM of under 10%.

Tested on: MDA-MB-468
Assay: Growth inhibition of human MDA-MB-468 cells at 10 uM after 48 hrs by coulter counter analysis
Format: functional
Settings: MDA-MB-468, 48 h, read-out: GI
In short: as §1
`CC(C(=O)Nc1nccs1)N1CCN(c2ccccc2)CC1` (stereo unspecified) showed an inhibition of growth at 10 µM of under 10%.

Tested on: SF-295
Assay: Growth inhibition of human SF295 cells at 10 uM after 48 hrs by coulter counter analysis
Format: functional
Settings: SF-295, 48 h, read-out: GI
In short: as §1
With `CC(C(=O)Nc1nccs1)N1CCN(c2ccccc2)CC1` (stereo unspecified) the inhibition of growth at 10 µM was under 10%.

Tested on: T47D
Assay: Growth inhibition of human T47D cells at 10 uM after 48 hrs by coulter counter analysis
Format: functional
Settings: read-out: GI
In short: as §2
`CC(C(=O)Nc1nccs1)N1CCN(c2ccccc2)CC1` (stereo unspecified) gave an inhibition of growth at 10 µM of under 10%.

Tested on: OVCAR-4
Assay: Growth inhibition of human OVCAR4 cells at 10 uM after 48 hrs by coulter counter analysis
Format: functional
Settings: OVCAR-4, 48 h, read-out: GI
In short: as §1
Work on `CC(C(=O)Nc1nccs1)N1CCN(c2ccccc2)CC1` (stereo unspecified) yielded an inhibition of growth at 10 µM of under 10%.

Tested on: OVCAR-5
Assay: Growth inhibition of human OVCAR5 cells at 10 uM after 48 hrs by coulter counter analysis
Format: functional
Settings: OVCAR-5, 48 h, read-out: GI
In short: as §1
Compound `CC(C(=O)Nc1nccs1)N1CCN(c2ccccc2)CC1` (stereo unspecified) has an inhibition of growth at 10 µM of under 10%.

Tested on: BT-549
Assay: Growth inhibition of human BT549 cells at 10 uM after 48 hrs by coulter counter analysis
Format: functional
Settings: BT-549, 48 h, read-out: GI
In short: as §1
For `CC(C(=O)Nc1nccs1)N1CCN(c2ccccc2)CC1` (stereo unspecified), the inhibition of growth at 10 µM was under 10%.

Tested on: SK-MEL-2
Assay: Growth inhibition of human SK-MEL-2 cells at 10 uM after 48 hrs by coulter counter analysis
Format: functional
Settings: SK-MEL-2, 48 h, read-out: GI
In short: as §1
`CC(C(=O)Nc1nccs1)N1CCN(c2ccccc2)CC1` (stereo unspecified) showed an inhibition of growth at 10 µM of under 10%.

Tested on: OVCAR-3
Assay: Growth inhibition of human OVCAR3 cells at 10 uM after 48 hrs by coulter counter analysis
Format: functional
Settings: OVCAR-3, 48 h, read-out: GI
In short: as §1
Compound `CC(C(=O)Nc1nccs1)N1CCN(c2ccccc2)CC1` (stereo unspecified) has an inhibition of growth at 10 µM of under 10%.

Tested on: MDA-MB-231
Assay: Growth inhibition of human MDA-MB-231 cells at 10 uM after 48 hrs by coulter counter analysis
Format: functional
Settings: MDA-MB-231, 48 h, read-out: GI
In short: as §1
With `CC(C(=O)Nc1nccs1)N1CCN(c2ccccc2)CC1` (stereo unspecified) the inhibition of growth at 10 µM was under 10%.

Tested on: SF-539
Assay: Growth inhibition of human SF539 cells at 10 uM after 48 hrs by coulter counter analysis
Format: functional
Settings: SF-539, 48 h, read-out: GI
In short: as §1
For `CC(C(=O)Nc1nccs1)N1CCN(c2ccccc2)CC1` (stereo unspecified), the inhibition of growth at 10 µM was under 10%.
